# UPR XBP1 act: activators of adaptive XBP1 UPR arm, primary screen, cell-based, CHO-XBP1 luciferase reporter, luminescence, uHTS | IRE1-XBP1 UPR activation; percent of tunicamycin response, DMSO as zero | activation, % at 20 µM | hit rate 0.33% among 330,000 | AID 463104, 2010;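 active = versus positive control, 20 µM dose yields 30% or more activation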;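 note: 100% = tunicamycin at 10 µg/mL and 0% = DMSO only wells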
#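 Assay system: IRE1-XBP1 luciferase reporter CHO line. Input: 1000 cells/well. Buffer or medium: F12 with 10% serum. Doses: 20 µM, 1% DMSO. Times: overnight seeding at 37 °C, 6 h compound treatment at 37 °C. Technique: Steady-Glo luciferase glow luminescence, 10 min after reagent addition.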
# CHOP inhibitor: inhibitors of CHOP promoter induction, primary screen, cell-based, unfolded protein response, luciferase reporter | CHO-K1 CHOP-promoter luciferase, tunicamycin-induced, 15-18 h | inhibition, % at 10 µM | hit rate 3.8% among 220,000 | AID 2732, 2010;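 active = compounds that reduced the stress-induced luciferase reporter signal by more than about 70% of percent inhibition, limit read from the data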;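 note: 0% = tunicamycin plus vehicle and 100% = wells without tunicamycin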
# T cruzi inh: inhibitors of intracellular T. cruzi growth, primary screen, luminescence, NIH3T3 host cells | AID 1885, 2009 | hit rate 1.4% among 300,000 | inhibition, % (no concentration beside the values) | T. cruzi beta-gal in NIH3T3, 90 h;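 active = mean inhibition across valid replicates above about 55%, limit read from the data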;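 note: signal also drops with host cell toxicity which is not excluded here; 0% = plate median of DMSO wells and 100% = zero luminescence signal; higher percent means less beta-gal luminescence so fewer parasites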
#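 Assay system: NIH/3T3 host cells with β-galactosidase reporter T. cruzi; input: 5,000 host fibroblasts per well; compound: single 50 nL compound addition per well in DMSO; timing: ≥90 h infection period, 3 h prior cell attachment; measured by: GalScreen β-gal luminescence, detergent lysis, 60 min; evaluation: percent inhibition of parasite-derived β-gal signal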
# CHOP UPR activ: activators of apoptotic CHOP UPR arm, primary screen, cell-based, CHO-CHOP luciferase reporter, luminescence, uHTS. UPR activation; percent of tunicamycin response over DMSO baseline. activation, % at 10 µM. hit rate 0.34% among 330,000. AID 449763, 2010;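 active = at 10 µM dose, activation of 40% or more, normalized to positive control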;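 note: 100% = tunicamycin at 10 µg/mL and 0% = DMSO alone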
#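 assay system = CHO CHOP reporter cells | amount = 500 CHO-CHOP cells per well | buffer or medium = F12 with 10% FBS | incubation = 16-18 h cell attachment, then 6 h compound exposure, 37 °C | detection = luminescence read with Steady-Glo | read-out = percent activation relative to tunicamycin control | controls = tunicamycin high control, DMSO low control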
# Lmaj promast: Leishmania major promastigote growth inhibition, primary screen; Leishmania major promastigotes, resazurin fluorescence viability; inhibition, % at 10 µM; hit rate 9% among 200,000; in the data active = inhibition above about 50%;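 note: promastigotes grown with compound for 44 hours at 28 °C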
# Dynein cargo inh: inhibitors of GR-EGFP nuclear translocation, primary screen, dynein cargo transport inhibitor project, imaging, high-content, 3617.4 mouse cells; test concentration mostly 20 µM; stimulated with dexamethasone, 1 µM; stronger effect = lower value; z-score, hits read low; hit rate 0.47% among 220,000; AID 1381, 2008;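 active = plate z-score of nuclear minus cytoplasmic receptor signal below a set negative limit, without overly bright fluorescence or cell loss, cut at about -3.5 in these data, passing the limit was not always enough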;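 note: z-score of nuclear minus cytoplasmic ring GR-EGFP intensity difference per well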
#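 Schedule: 48 h induction, then 1 h compound, then 30 min agonist, 37 °C. Buffer or medium: tetracycline-free induction medium containing charcoal-stripped FBS. Reagent: 1.0 µM final dexamethasone stimulus. Evaluation: nuclear versus cytoplasmic GR-EGFP signal, averaged per well. Signal: high-content fluorescence imaging after fixation.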
# * hit, by the source's call; . = no result shown. The entries come from a sample that favours hits as a whole.
SMILES,UPR XBP1 act,CHOP inhibitor,T cruzi inh,CHOP UPR activ,Lmaj promast,Dynein cargo inh
CSCSC1=C(C#N)C(c2ccc(Cl)cc2)C(C(C)=O)=C(C)N1 (configuration not stated),-4,18,.,-1,65*,-0.65
O=C(Nc1nc(-c2ccccn2)cs1)C1CCCC1,6,-85,-18,6,79*,0.96
C=CCc1ccccc1OCCCCN1CCCC1,-4,-13,22,-1,77*,-0.11
O=c1ncn(-c2ccccc2C(F)(F)F)c2ncccc12,-3,-23,-14,-3,3,-0.65
CC(=O)c1ccc(S(=O)(=O)N2CCN(C(=O)CSc3ccc(C)c(C)c3)CC2)cc1,5,.,-4,2,.,.
O=c1c2ccccc2sn1-c1cc(S(=O)(=O)N2CCOCC2)ccc1N1CCOCC1,0,20,22,-1,-10,-6.5*
NC(=O)Cn1cc(/C=N/NC(=O)c2ccc(Cn3cc(Cl)cn3)o2)c(-c2ccccc2)n1,-1,.,.,-1,.,.
O=C(CN1C(=O)c2ccccc2C1=O)Nc1ccc(S(=O)(=O)N2CCOCC2)cc1,-4,18,1,0,1,-0.68
CC(=O)Cn1c(N2CCC(Cc3ccccc3)CC2)nc2c1c(=O)[nH]c(=O)n2C,3,40,-1,0,3,1.7
NC(=O)CCN1CCN(CCOC2Cc3cc(Cl)ccc3Sc3ccccc32)CC1 (configuration not stated),2,5,28,2,91*,0.61
Cc1ccc(-n2c(SCC(=O)N3CCCc4ccccc43)nnc2-c2cccnc2)c(C)c1,-2,15,9,0,59*,-0.68
O=C(N/N=C/c1cc([N+](=O)[O-])ccc1O)C12CC3CC(CC(C3)C1)C2,2,22,15,-2,97*,-0.64
COC(=O)C(C)(C)ONC(=O)Nc1ccccc1Br,0,16,4,12,69*,-0.81
Nc1cccc(C(=O)N/N=C/c2ccsc2)c1,3,-20,-7,1,-7,-0.32
CCCn1c2c(c(=N)c3c1CCC3)CCC2,-1,-5,45,0,.,1.1
Cc1ccc(C(=O)OCC(=O)Nc2cc(S(=O)(=O)N3CCOCC3)ccc2C)cc1,-3,6,-2,-1,0,-0.23
O=C(Nn1c(-c2ccc(Br)cc2)nc2ccccc2c1=O)c1ccncc1,-1,8,-4,0,-2,1.8
CCOC(=O)c1c(NC(=O)COC)sc(C)c1C,4,16,-6,-3,0,1
CCc1cccc(C)c1NC(=S)NCc1ccc2[nH]c(C)cc2c1,-1,22,24,1,93*,-0.31
O=C(CNC(=O)c1cccc(F)c1)N/N=C/c1ccc([N+](=O)[O-])s1,-3,-1,51,1,100*,0.27
CC1CCN(c2cc(N3CCOCC3)c(F)cc2[N+](=O)[O-])CC1,-2,82*,33,5,0,0.34
Cc1c(Cl)cccc1N=c1c([N+](=O)[O-])nn(-c2ccccc2)n1O,-1,29,54,1,10,1.6
Cc1nn(-c2ccc(F)cc2)c(Cl)c1/C=N/NC(=O)c1cccs1,3,93*,17,5,-5,-0.8
Cn1nc(C(F)(F)F)c(C#N)c1N1CCN(c2ccccc2F)CC1,4,59,15,-1,3,-0.71
O=[N+]([O-])c1ccc(/C=N/n2c(-c3ccccc3)n[nH]c2=S)cc1,-2,.,-3,0,.,.
SMILES,UPR XBP1 act,CHOP inhibitor,T cruzi inh,CHOP UPR activ,Lmaj promast,Dynein cargo inh
O=c1cc(-c2ccco2)oc2c1ccc1ccccc12,0,17,14,1,-3,-0.87
O=C1CC(c2ccco2)Cc2nc(Nc3nc(-c4ccccc4)c4ccccc4n3)ncc21 (configuration not stated),-5,93*,-12,2,0,-0.81
Clc1cnc(N/N=C/c2ccco2)c(Cl)c1,-3,-3,1,0,67*,0.68
CC(Nc1ccc(Br)cn1)c1cc(Cl)ccc1O (configuration not stated),.,77*,20,.,92*,-2
Cc1ccc(NC(=S)N2CCn3cccc3C2c2cccnc2)cc1 (configuration not stated),-1,5,-5,-1,81*,-0.88
COc1ccc(C(=O)C2CCCN(Cc3cn[nH]c3-c3ccccc3)C2)cc1OC (configuration not stated),-2,9,6,0,-2,-0.64
COc1ccc(S(=O)(=O)N2CCCCC2)cc1NC(=O)CCNC(=O)c1ccco1,-4,.,.,0,.,.
N#CC1=C(N)NC(SCc2ccccc2)=C(C#N)C12CCCC2,0,36,-20,1,26,1.4
CCOC(=O)c1c(NC(=O)Cn2cnc([N+](=O)[O-])n2)sc2c1CCCC2,-1,75*,64*,-1,92*,-0.081
O=C(N/N=C/c1ccc(-c2cccc([N+](=O)[O-])c2)o1)c1ccc([N+](=O)[O-])cc1,1,4,40,1,64*,-0.24
O=[N+]([O-])c1ccc(S(=O)(=O)c2ccccc2)nc1,-8,.,73*,-11,.,.
COCCN(CC(=O)Nc1cccc(C)c1C)C(=O)c1cc(-c2ccncc2)nc2ccccc12,-1,.,.,-1,.,.
CCOC(=O)c1c(NC(=S)Nc2ccccc2)sc2c1CCCCC2,-5,25,15,1,-8,0.25
O=C(CSc1nc2ccccc2[nH]1)Nc1ccc2c(c1)OCCO2,-3,-5,2,0,11,-0.46
CCc1ccc(NC(=O)Nc2ccc3c(c2)N(C)C(=O)CS3)cc1,0,75*,11,0,9,-0.18
C[C@H](CO)N1C[C@H](C)[C@@H](CN(C)C(=O)NC2CCCCC2)Oc2ccc(NC(=O)C3CCCCC3)cc2C1=O,2,.,.,0,.,.
CCOC(=O)C1=C(N)Oc2ccc3ccccc3c2C1c1cccnc1 (configuration not stated),3,26,57*,-1,98*,1.8
C=CCNC(=O)O/N=C/c1csc([N+](=O)[O-])c1,-1,7,57*,2,.,-0.38
COc1cccc(/C=N/NC(=O)c2c(-c3ccccc3)noc2C)c1OC,-7,.,-11,0,.,.
Cc1cc([N+](=O)[O-])ccc1-c1ccc(/C=N/NC(=O)Cc2ccccc2)o1,6,35,5,-3,9,-0.23
Cc1cc(C)c2c3c(sc2n1)C1(CCSCC1)C(C#N)=C(N)O3,4,59,64*,1,100*,-0.18

# High-throughput results (PubChem BioAssay)
